Legend:
[1] = molecular target: T1, Dihydrofolate reductase (Rattus norvegicus) (UniProt Q920D2); test: Tested for inhibition of dihydrofolate reductase enzyme purified from rat liver at the highest concentration tested
T1 sequence (whole entry): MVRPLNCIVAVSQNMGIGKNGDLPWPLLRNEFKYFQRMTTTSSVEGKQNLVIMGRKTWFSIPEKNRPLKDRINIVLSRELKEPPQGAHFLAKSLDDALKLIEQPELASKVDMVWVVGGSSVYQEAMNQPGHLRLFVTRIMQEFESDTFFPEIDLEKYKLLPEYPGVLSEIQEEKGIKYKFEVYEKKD
Outline: (§1)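 Enzyme partially purified from rat liver, assayed in phosphate buffer by the Baccanari method. Compound held 5 min with enzyme and buffer at 37 °C before NADPH, then FH2, started the reaction. Percent inhibition of reaction rate recorded at the highest concentration tested.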

[2] = molecular target: T2, Dihydrofolate reductase (Rattus norvegicus, UniProt Q920D2); test: Inhibition of dihydrofolate reductase from rat liver […]; settings: read-out: I50; outline: as §1
T2 sequence (Q920D2 whole entry): T1 sequence (whole entry)

[3] = Dissociation constant (pKa); assay type: physicochemical; settings: read-out: Dissociation constant
[4] = molecular target: T1, Dihydrofolate reductase (Rattus norvegicus); test: Tested for inhibition of dihydrofolate reductase enzyme purified from rat liver at a concentration of 1x 10 e6 M; outline: as §1
[5] = molecular target: T3, Dihydrofolate reductase (Escherichia coli) (UniProt P0ABQ4); test: Tested for inhibition of dihydrofolate reductase enzyme purified from Escherichia coli […]
T3 sequence (whole entry): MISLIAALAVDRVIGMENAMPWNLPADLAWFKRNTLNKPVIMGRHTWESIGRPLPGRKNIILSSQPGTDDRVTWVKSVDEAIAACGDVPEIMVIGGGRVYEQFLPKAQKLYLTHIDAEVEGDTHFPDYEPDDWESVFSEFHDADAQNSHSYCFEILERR
Outline: (§2)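 Affinity-column-purified E. coli enzyme in phosphate buffer (Baccanari method). Compound preincubated 5 min with enzyme and buffer at 37 °C. NADPH added, then FH2 to start the reaction. Value is percent inhibition of reaction rate at the highest concentration tested.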

[6] = molecular target: T3, Dihydrofolate reductase (Escherichia coli); test: (§3) Tested for inhibition of dihydrofolate reductase enzyme purified from Escherichia coli at a concentration of 1x 10 e6M; outline: as §2
[7] = molecular target: T3, Dihydrofolate reductase (Escherichia coli); test: as §3; outline: as §2; remark: listed apart in the source

Row | SMILES | inhibition [1] | IC50 [2] | pKa [3] | also measured
1 | CC(C)c1cc(Cc2cnc(N)cc2N)cc(C(C)C)c1O | 36% | ~27 mM |  | 
2 | Nc1ccncc1 [DALFAMPRIDINE] |  |  | 9.25 | 
3 | CCc1cc(Cc2ccc(N)nc2N)cc(CC)c1O | 26% | ~40 mM | 6.59 | 
4 | COc1cc(CC2=CC(Cc3cc(OC)c(O)c(OC)c3)C(=O)N=C2N)cc(OC)c1O (centres undefined) |  | 14 mM | 1.51 | 
5 | Nc1ncc(Br)c(N)c1Br |  |  | 5.5 | 
6 | CCc1cc(Cc2cc(Cc3cc(CC)c(O)c(CC)c3)c(N)nc2N)cc(CC)c1O | 19% | ~1 mM | 6.63 | 
7 | Nc1cccc(N)n1 |  |  | 6.73 | 
8 | CCOC(=O)Nc1ccnc(C(N)=O)c1 |  |  | 3.32 | 
9 | CCOC(=O)Nc1ccnc(NC(=O)OCC)c1 |  |  | 5.04 | 
10 | Nc1ccnc(N)c1Br |  |  | 7.44 | 
11 | Nc1ccnc(N)c1 |  |  | 9.25 | 

Continued, in another order:

Row | inhibition [1] | IC50 [2] | pKa [3] | SMILES | also measured
12 |  |  | 7.33 | COc1cc(CNc2ccnc(N)c2Br)cc(OC)c1O | 
13 |  |  | 7.26 | COc1cc(CNc2ccnc(N)c2F)cc(OC)c1O | 
14 | 37% | ~10 mM |  | COc1cc(Cc2cnc(N)cc2N)cc(OC)c1O | 
15 | 0% | ~23.7 mM |  | CC(C)c1cc(Cc2cnc(N)c(Br)c2N)cc(C(C)C)c1O | 
16 |  |  | 9.03 | COc1cc(Cc2cnc(N)cc2N)cc(OC)c1OC | inhibition [4]: 7%
17 | 34% | ~10 mM | 6.6 | COc1cc(Cc2ccc(N)nc2N)cc(OC)c1O | inhibition [5]: 0%
18 |  |  | 6.51 | COc1cc(CNc2cccc(N)n2)cc(OC)c1O | inhibition [6]: 29%; inhibition [7]: 25%; inhibition [4]: 0%
19 |  | 24 mM | 6.69 | COc1cc(Cc2cc(Cc3cc(OC)c(O)c(OC)c3)c(N)nc2N)cc(OC)c1O | inhibition [5]: 29%
20 | 2.4% | ~1 mM | 1.31 | COc1cc(CC2C=CC(N)=NC2=O)cc(OC)c1O (centres undefined) | inhibition [5]: 0%
21 | 32% | ~35 mM | 7.15 | COc1cc(Cc2cnc(N)c(F)c2N)cc(OC)c1O | 
22 |  | 41 mM |  | COc1cc(Cc2c(N)ccnc2N)cc(OC)c1O | inhibition [5]: 26%
23 | 21% | ~42 mM | 7.2 | COc1cc(Cc2cnc(N)c(Br)c2N)cc(OC)c1O | inhibition [5]: 11%
